Common to all, as to type: functional
The test system of one test is Escherichia coli. Put plainly: Antibacterial activity against Escherichia coli ATCC 8739 assessed as growth inhibition after 18 hrs by agar dilution method. The settings on record: ATCC 8739, 18 h. The method, boiled down:
(§1)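 MIC read by conventional agar dilution. Compounds were dissolved at 10.0 mg in 1 mL DMSO and diluted with 9 mL distilled water to make the stock. Two-fold serial dilutions were made in molten sterile Mueller-Hinton agar, with final levels starting at 100, 50, 25, 12.5, 6.25, 3.13, 1.56 and lower.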
(In general: In agar dilution the substance is mixed into plates at graded concentrations.)

A further test relates to Bacillus spizizenii. Put plainly: Antibacterial activity against Bacillus subtilis ATCC 6633 assessed as growth inhibition after 18 hrs by agar dilution method. The settings on record: ATCC 6633, 18 h. The method, boiled down: as §1
The test system of test [1] is Pseudomonas aeruginosa. Kind of test: Antibacterial activity against Pseudomonas aeruginosa ATCC 9027 assessed as growth inhibition after 18 hrs by agar dilution method. The settings on record: ATCC 9027, 18 h. Summed up: as §1
In test [2] the test system is Staphylococcus aureus. Kind of test: Antibacterial activity against Staphylococcus aureus ATCC 6538 assessed as growth inhibition after 18 hrs by agar dilution method. The settings on record: ATCC 6538, 18 h. The method, boiled down:
as §1

The subject of test [3] is Staphylococcus epidermidis. Put plainly: Antibacterial activity against Staphylococcus epidermidis ATCC 12228 assessed as growth inhibition after 18 hrs by agar dilution method. The settings on record: ATCC 12228, 18 h. Summed up:
as §1

For another test, the system named is Klebsiella pneumoniae. Kind of test: Antibacterial activity against Klebsiella pneumoniae ATCC 10031 assessed as growth inhibition after 18 hrs by agar dilution method. The settings on record: ATCC 10031, 18 h. The method, boiled down:
as §1

The test system of test [4] is Staphylococcus aureus. Kind of test: Potency index, ratio of norfloxacin MIC to compound MIC for Staphylococcus aureus ATCC 6538.
The test system of test [5] is Pseudomonas aeruginosa. Put plainly: Potency index, ratio of norfloxacin MIC to compound MIC for Pseudomonas aeruginosa ATCC 9027.

Experimental findings from ChEMBL document CHEMBL2424602, “Mannich bases of 7-piperazinylquinolones and kojic acid derivatives: synthesis, in vitro antibacterial activity and in silico study” (2013) are described below.

≈ marks a conversion by molar mass, not a printed value.

Turning to `O=C(O)c1cn(C2CC2)c2cc(N3CCN(Cc4oc(CO)cc(=O)c4O)CC3)c(F)cc2c1=O`, the MIC (as a rule, the least concentration at which growth counts as inhibited) with Escherichia coli worked out at 0.78 µg/mL (≈ 1.61 µM); with Bacillus spizizenii it was 3.12 µg/mL (≈ 6.44 µM); in the test with Pseudomonas aeruginosa [1], 1.56 µg/mL (≈ 3.21 µM); with Staphylococcus aureus [2] it was 1.56 µg/mL (≈ 3.21 µM); in test [3] it was 3.12 µg/mL (≈ 6.44 µM); in the test with Klebsiella pneumoniae, 1.56 µg/mL (≈ 3.21 µM).

As for `O=C(O)c1cn(C2CC2)c2cc(N3CCN(Cc4oc(CCl)cc(=O)c4O)CC3)c(F)cc2c1=O`, the Ratio in the test on Staphylococcus aureus [4] is listed as 4; with Pseudomonas aeruginosa [5], 8. Further, the MIC in the test on Escherichia coli stood at 0.78 µg/mL (≈ 1.55 µM); in the test with Bacillus spizizenii, 0.39 µg/mL (≈ 0.774 µM); with Pseudomonas aeruginosa [1] it was 0.195 µg/mL (≈ 0.387 µM); in the test on Staphylococcus aureus [2] it was 0.097 µg/mL (≈ 0.192 µM); in test [3], 0.39 µg/mL (≈ 0.774 µM); with Klebsiella pneumoniae, 0.195 µg/mL (≈ 0.387 µM).

Turning to `COc1c(N2CCN(Cc3oc(CO)cc(=O)c3O)C(C)C2)c(F)cc2c(=O)c(C(=O)O)cn(C3CC3)c12` (stereo unspecified), the MIC in the test with Escherichia coli was 0.39 µg/mL (≈ 0.737 µM); in the test on Bacillus spizizenii, 3.12 µg/mL (≈ 5.9 µM); in the test on Pseudomonas aeruginosa [1], 0.78 µg/mL (≈ 1.47 µM); in the test with Staphylococcus aureus [2], 0.78 µg/mL (≈ 1.47 µM); in test [3], 3.12 µg/mL (≈ 5.9 µM); in the test on Klebsiella pneumoniae it was 1.56 µg/mL (≈ 2.95 µM).

For the molecule `COc1c(N2CCN(Cc3oc(CCl)cc(=O)c3O)C(C)C2)c(F)cc2c(=O)c(C(=O)O)cn(C3CC3)c12` (stereo unspecified), the MIC in the test with Escherichia coli came to 1.56 µg/mL (≈ 2.85 µM); in the test on Bacillus spizizenii, 1.56 µg/mL (≈ 2.85 µM); in the test on Pseudomonas aeruginosa [1], 0.78 µg/mL (≈ 1.42 µM); in the test on Staphylococcus aureus [2] it was 0.39 µg/mL (≈ 0.712 µM); in test [3], 1.56 µg/mL (≈ 2.85 µM); in the test with Klebsiella pneumoniae, 1.56 µg/mL (≈ 2.85 µM).

For `CCn1cc(C(=O)O)c(=O)c2cc(F)c(N3CCN(Cc4oc(CO)cc(=O)c4O)CC3)cc21`, the MIC with Escherichia coli was 0.78 µg/mL (≈ 1.65 µM); in the test on Bacillus spizizenii, 0.78 µg/mL (≈ 1.65 µM); in the test with Pseudomonas aeruginosa [1] it was 3.12 µg/mL (≈ 6.6 µM); in the test with Staphylococcus aureus [2] it was 3.12 µg/mL (≈ 6.6 µM); in test [3], 6.25 µg/mL (≈ 13.2 µM); in the test with Klebsiella pneumoniae, 1.56 µg/mL (≈ 3.29 µM).

Regarding `CCn1cc(C(=O)O)c(=O)c2cc(F)c(N3CCN(Cc4oc(CCl)cc(=O)c4O)CC3)cc21`, the minimal inhibitory concentration (MIC) is 0.39 µg/mL (≈ 0.793 µM) in the test on Escherichia coli; 1.56 µg/mL (≈ 3.17 µM) in the test with Bacillus spizizenii; 1.56 µg/mL (≈ 3.17 µM) in the test on Pseudomonas aeruginosa [1]; 1.56 µg/mL (≈ 3.17 µM) with Staphylococcus aureus [2]; 1.56 µg/mL (≈ 3.17 µM) in test [3]; 0.78 µg/mL (≈ 1.59 µM) in the test with Klebsiella pneumoniae.

Take `CCn1cc(C(=O)O)c(=O)c2cc(F)c(N3CCN(Cc4oc(CO)cc(=O)c4O)CC3)nc21`: the minimum inhibitory concentration (MIC) in the test on Escherichia coli stood at 1.56 µg/mL (≈ 3.29 µM); in the test on Bacillus spizizenii, 12.5 µg/mL (≈ 26.3 µM); in the test on Pseudomonas aeruginosa [1], 12.5 µg/mL (≈ 26.3 µM); in the test on Staphylococcus aureus [2], 6.25 µg/mL (≈ 13.2 µM); in test [3], 12.5 µg/mL (≈ 26.3 µM); in the test with Klebsiella pneumoniae, 12.5 µg/mL (≈ 26.3 µM).

For the molecule `CCn1cc(C(=O)O)c(=O)c2cc(F)c(N3CCN(Cc4oc(CO)cc(=O)c4O)C(C)C3)c(F)c21` (racemic), the MIC was 0.39 µg/mL (≈ 0.772 µM) with Escherichia coli; 3.12 µg/mL (≈ 6.18 µM) in the test on Bacillus spizizenii; 3.12 µg/mL (≈ 6.18 µM) in the test on Pseudomonas aeruginosa [1]; 3.12 µg/mL (≈ 6.18 µM) in the test on Staphylococcus aureus [2]; 6.25 µg/mL (≈ 12.4 µM) in test [3]; 1.56 µg/mL (≈ 3.09 µM) in the test on Klebsiella pneumoniae.

As for `CCn1cc(C(=O)O)c(=O)c2cc(F)c(N3CCNCC3)cc21` [NORFLOXACIN], the minimal inhibitory concentration (MIC) with Escherichia coli was 0.195 µg/mL (≈ 0.611 µM); with Bacillus spizizenii, 0.195 µg/mL (≈ 0.611 µM); with Pseudomonas aeruginosa [1] it was 1.56 µg/mL (≈ 4.89 µM); with Staphylococcus aureus [2], 0.39 µg/mL (≈ 1.22 µM); in test [3] it was 0.39 µg/mL (≈ 1.22 µM); in the test with Klebsiella pneumoniae, 0.39 µg/mL (≈ 1.22 µM).
